For series [1], the target named is Free fatty acid receptor 1 (Homo sapiens) (UniProt O14842). Description: Agonist activity at human FFA1 receptor expressed in CHO cells assessed as intracellular calcium influx at 100 nM measured for 90 sec by Fluo-4-AM dye based FLIPR assay relative to control. Type of series: functional, cell-based. In short, it runs like this:
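CHO cells stably expressing human FFA1 (NM_005303), 15 K cells/well, grown 12 h at 37 °C in 5% CO2, then HBSS wash. Ca2+ signal read by FLIPR for 90 s after addition. Activity = (test − vehicle)/(10 µM γ-linolenic acid − vehicle) × 100; mean of three independent experiments.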

In series [2] the test system is Mus musculus. Description: Hypoglycemic effect in normal ICR mouse assessed as decrease in plasma glucose level at 50 mg/kg, po administered as single dose 30 mins prior to glucose challenge by OGTT relative to control. The class given is functional, organism-based. The settings on record: TDE = time-dependent effect. Summed up:
(§1)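 Ten-week-old male ICR mice, fasted 12 h, randomized n = 6 per group. Single oral dose in 0.5% CMC given 30 min before oral glucose 3 g/kg. Tail-vein blood glucose measured by test strips at −30, 0, 15, 30, 45, 60 and 120 min; AUC0-2h calculated; mean ± SEM, Student's t-test vs vehicle.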

Series [3] in a line: 1-octanol-phosphate buffer distribution coefficient, log D of compound at 100 uM at pH 7.4 after 24 hrs by HPLC based shake flask method. Type of series: physicochemical. Summed up:
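Final concentration 100 µM, diluted from 10 mM DMSO stock, in 1:1 0.01 M phosphate buffer pH 7.4 and 1-octanol. Shaken 700 rpm for 24 h, then 1 h phase separation. Octanol phase diluted ×10 before HPLC, buffer phase injected directly, each in duplicate. LogD = octanol/buffer peak area at 254 nm, corrected with two calibration points; three independent experiments.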

In series [4] the test system is Mus musculus. Description: Hypoglycemic effect in normal ICR mouse assessed as decrease in blood glucose AUC (0 to 2 hrs) at 50 mg/kg, po administered as single dose 30 mins prior to glucose challenge by OGTT relative to control. Type of series: functional. Details: scale not given: the % may be the effect or the level left. Summed up: as §1
In series [5] the test system is Mus musculus. Put plainly: Hypoglycemic effect in fasting STZ-induced type-2 diabetic C57BL/6 mouse assessed as decrease in blood glucose AUC (0 to 2 hrs) at 50 mg/kg, po administered as single dose 30 mins prior to glucose challenge by OGTT relative to control. Type of series: functional. Details: scale not given: the % may be the effect or the level left. In short, it runs like this: (§2)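 Male C57BL/6 mice on high-fat diet (45% kcal fat) for 4 weeks, then STZ 80 mg/kg i.p., then high-fat diet another 4 weeks. Fasting glucose ≥11.1 mmol/L taken as diabetic. Fasted 12 h, n = 6 per group. Oral dose in 0.5% CMC 30 min before oral glucose 2 g/kg. Tail-vein glucose by test strips at −30, 0, 15, 30, 45, 60 and 120 min; AUC0-2h; mean ± SEM.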

The test system of series [6] is Mus musculus. Description: Hypoglycemic effect in fasting STZ-induced type-2 diabetic C57BL/6 mouse assessed as decrease in blood glucose AUC (0 to 2 hrs) at 20 mg/kg, po administered as single dose 30 mins prior to glucose challenge measured by OGTT relative to control. Also on record: scale not given: the % may be the effect or the level left. Type of series: functional. In short, it runs like this:
as §2

Molecules are shown by their SMILES.

Chain of Free fatty acid receptor 1 (Homo sapiens) (O14842 whole entry): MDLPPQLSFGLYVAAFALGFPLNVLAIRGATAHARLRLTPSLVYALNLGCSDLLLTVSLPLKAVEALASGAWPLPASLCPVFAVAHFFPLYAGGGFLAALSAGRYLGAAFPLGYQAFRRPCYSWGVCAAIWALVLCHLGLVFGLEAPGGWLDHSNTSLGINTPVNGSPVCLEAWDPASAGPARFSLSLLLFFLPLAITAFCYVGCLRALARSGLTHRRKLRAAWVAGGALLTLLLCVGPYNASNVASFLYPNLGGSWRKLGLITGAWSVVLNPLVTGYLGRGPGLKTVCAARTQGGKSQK

As for `O=C(O)COc1ccc(OCc2cn(-c3ccc(Cl)cc3)nn2)cc1`, the Activity in series [1] turned out to be 19.4%.
Turning to `O=C(O)CC1COc2cc(OCc3cn(-c4ccc(Cl)cc4)nn3)ccc21` (stereo unspecified), the Activity result with Mus musculus [2] was “Tde”; in series [1], 24.7%.
By logD is commonly meant the decadic logarithm of the distribution of all forms, ionised or not, between an organic phase and buffer at a given pH. `O=C(O)CC1COc2cc(OCc3cn(-c4c(Cl)cccc4Cl)nn3)ccc21` (stereo unspecified): in series [1], the Activity was 21.7%. The logD at 24 h, 100 µM in series [3] stood at 1.96.
Turning to `O=C(O)COc1ccc(OCc2cn(-c3ccc(F)cc3)nn2)cc1`, in series [1], the Activity worked out at 13.8%.
With `Cc1ccc(Cl)cc1-n1cc(COc2ccc3c(c2)OCC3CC(=O)O)nn1` (stereo unspecified), the Activity in the series with Mus musculus [4] is 16.8%; in the series on Mus musculus [2] it was “Tde”; in series [1], 33.8%. In series [3], this molecule displayed a logD at 24 h, 100 µM of 2.08.
In the case of `Cc1cccc(-n2cc(COc3ccc(OCC(=O)O)cc3)nn2)c1`, the Activity in series [1] stood at 11.8%.
As to `Cc1ccc(Cl)cc1-n1cc(COc2ccc(OCC(=O)O)c(F)c2)nn1`, the Activity was 21.4% in the series with Mus musculus [4], “Tde” in the series with Mus musculus [2], 36.1% in series [1] and 14.2% in the series on Mus musculus [5]. In addition, the logD at 24 h, 100 µM in series [3] came to 1.95.
For `O=C(O)CC1COc2cc(OCc3cn(-c4ccccc4F)nn3)ccc21` (stereo unspecified), the Activity in series [1] was 6.69%.
Still for that read-out and setting: as for `O=C(O)COc1ccc(OCc2cn(-c3ccccc3Cl)nn2)cc1F`, the figure is 11.3%; as for `CCOc1ccc(-n2cc(COc3ccc(OCC(=O)O)c(F)c3)nn2)cc1`, 7.62%.
In the case of `O=C(O)CC1COc2cc(OCc3cn(-c4cccc(Cl)c4)nn3)ccc21` (stereo unspecified), the Activity in series [1] was 22.8%. Besides, the logD at 24 h, 100 µM in series [3] is 1.09.
Take `O=C(O)CC1COc2cc(OCc3cn(-c4ccccc4)nn3)ccc21` (stereo unspecified): in series [1], the Activity came to 0.76%.
On to `O=C(O)CC1COc2cc(OCc3cn(-c4ccccc4Cl)nn3)ccc21` (stereo unspecified), for which the Activity in series [1] turned out to be 9.34%.
On to `CC(C)(C)c1ccc(-n2cc(COc3ccc(OCC(=O)O)c(F)c3)nn2)cc1`, for which, in series [1], the Activity is 4.53%.
For the molecule `O=C(O)COc1ccc(OCc2cn(-c3ccc(Cl)cc3)nn2)cc1F`, the Activity entry with Mus musculus [2] is “Tde”; in series [1] it was 26.1%. In series [3], this molecule showed a log distribution coefficient (logD) at 24 h, 100 µM of 1.37.
`O=C(O)COc1ccc(OCc2cn(-c3ccc(F)cc3)nn2)cc1F`: the Activity in series [1] was found to be 20.4%. In series [3], the logD at 24 h, 100 µM was found to be 0.92.
Taken in the same sequence, the figures for `O=C(O)COc1ccc(OCc2cn(-c3ccccc3)nn2)cc1F` were 5.83% and -0.23.
Turning to `O=C(O)COc1ccc(OCc2cn(-c3cccc(Cl)c3)nn2)cc1F`, in series [1], the Activity came to 22.7%.
Turning to `Cc1cc(OCCCS(C)(=O)=O)cc(C)c1-c1cccc(COc2ccc3c(c2)OC[C@H]3CC(=O)O)c1` [FASIGLIFAM], the Activity in the series with Mus musculus [6] came to 32.5%.
Take `COc1cccc(-n2cc(COc3ccc(OCC(=O)O)c(F)c3)nn2)c1`: the values for the Activity entry (with Mus musculus [2]; in series [1]) were “Tde” and 24.4%, respectively. In series [3], the logD at 24 h, 100 µM was determined as 0.52.
Turning to `O=C(O)COc1ccc(OCc2cn(-c3c(Cl)cccc3Cl)nn2)cc1F`, the Activity in the series on Mus musculus [4] is 17.7%; in the series with Mus musculus [2], “Tde”; in series [1], 29.7%. In series [3], this molecule gave a logD at 24 h, 100 µM of 2.16.
Consider `COc1cccc(-n2cc(COc3ccc4c(c3)OCC4CC(=O)O)nn2)c1` (stereo unspecified), for which, in series [1], the Activity was determined as 19.4%.
Same read-out and setting: as for `O=C(O)COc1ccc(OCc2cn(-c3ccccc3)nn2)cc1`, the figure is 0.64%.
The same measure, in the same setting: as for `COc1ccccc1-n1cc(COc2ccc(OCC(=O)O)c(F)c2)nn1`, the figure is 14.6%; as for `O=C(O)CC1COc2cc(OCc3cn(-c4ccc(OCc5ccccc5)cc4)nn3)ccc21` (stereo unspecified), 3.67%.
`Cc1ccc(-n2cc(COc3ccc(OCC(=O)O)cc3)nn2)cc1`: the Activity in series [1] was determined as 16.4%. The molecule further displayed a logD at 24 h, 100 µM in series [3] of 0.89.

Source of the values: ChEMBL document CHEMBL4428117, “Discovery of novel free fatty acid receptor 1 agonists bearing triazole core via click chemistry” (Bioorg Med Chem, 2016).
